Laboratory results published in ChEMBL document CHEMBL5303300, “EUbOPEN Chemogenomics Library - Multiplex” (2023).
Several values for one entry are separate records, joined by “and”; a condition that tells them apart may be missing. Identical values can stand only once.

Tested on: U2OS
Experiment: Multiplex assay against U2OS
Format: toxicity, cell-based
Conditions: human, number of replicates 2
Method in brief: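 Live cells were stained at seeding with Hoechst33342, BioTracker Green Microtubule Cytoskeleton Dye, MitoTracker Red and Annexin V Alexa Fluor 680. Following compound addition, they were imaged on a CQ1 microscope at 37°C and 5% CO2 and gated by CellPathfinder machine learning into Hoechst high-intensity objects or normal cells, with normal cells split into healthy, pyknosed or fragmented nuclei and pyknosed cells into mitotic or apoptotic. Tubulin, mitochondrial-mass and membrane-permeability phenotypes are per cents of healthy-nucleus cells.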

[1] = 12 h, 1 µM, compound concentration 1 uM
[2] = 12 h, 10 µM, compound concentration 10 uM
[3] = 24 h, 1 µM, compound concentration 1 uM
[4] = 24 h, 10 µM, compound concentration 10 uM
[5] = 48 h, 1 µM, compound concentration 1 uM
[6] = 48 h, 10 µM, compound concentration 10 uM

COc1ccc(NC(=O)c2ccc(-c3ccc(-c4noc(C)n4)cc3C)cc2)cc1OCCN(C)C.Cl
Population Apoptotic (%) [1]: 40% and 45% | Population Healthy Nuclei (%) [1]: 61% and 83% | Population Hoechst High Intensity Objects (%) [1]: 0% | Population Membrane Permeable-Phenotype (%) [1]: 5% and 4% | Population Mitochondria Different-Phenotype (%) [1]: 5% and 13% | Population Mitotic Cells (%) [1]: 60% and 55% | Population Normal (%) [1]: 100% | Population Pyknosed Nuclei (%) [1]: 16% and 11% | Population Tubulin-Different-Phenotype (%) [1]: 36% and 40% | Population Apoptotic (%) [2]: 76% and 60% | Population Fragmented Nuclei (%) [2]: 10% and 23% | Population Healthy Nuclei (%) [2]: 43% and 51% | Population Hoechst High Intensity Objects (%) [2]: 1% and 0% | Population Membrane Permeable-Phenotype (%) [2]: 34% and 30% | Population Mitochondria Different-Phenotype (%) [2]: 67% and 85% | Population Mitotic Cells (%) [2]: 23% and 40% | Population Normal (%) [2]: 98% and 100% | Population Pyknosed Nuclei (%) [2]: 46% and 25% | Population Tubulin-Different-Phenotype (%) [2]: 93% and 100% | Population Apoptotic (%) [3]: 55% and 51% | Population Healthy Nuclei (%) [3]: 55% and 78% | Population Hoechst High Intensity Objects (%) [3]: 2% and 0% | Population Membrane Permeable-Phenotype (%) [3]: 5% | Population Mitochondria Different-Phenotype (%) [3]: 15% and 17% | Population Mitotic Cells (%) [3]: 44% and 48% | Population Normal (%) [3]: 97% and 99% | Population Pyknosed Nuclei (%) [3]: 25% and 15% | Population Tubulin-Different-Phenotype (%) [3]: 35% and 34% | Population Apoptotic (%) [4]: 63% and 86% | Population Fragmented Nuclei (%) [4]: 16% and 6% | Population Healthy Nuclei (%) [4]: 32% | Population Hoechst High Intensity Objects (%) [4]: 0% | Population Membrane Permeable-Phenotype (%) [4]: 58% and 79% | Population Mitochondria Different-Phenotype (%) [4]: 75% and 89% | Population Mitotic Cells (%) [4]: 36% and 13% | Population Normal (%) [4]: 100% and 99% | Population Pyknosed Nuclei (%) [4]: 51% and 61% | Population Tubulin-Different-Phenotype (%) [4]: 100% and 98% | Population Apoptotic (%) [5]: 77% and 72% | Population Fragmented Nuclei (%) [5]: 16% and 7% | Population Healthy Nuclei (%) [5]: 65% and 77% | Population Hoechst High Intensity Objects (%) [5]: 2% and 0% | Population Membrane Permeable-Phenotype (%) [5]: 6% | Population Mitochondria Different-Phenotype (%) [5]: 3% and 12% | Population Mitotic Cells (%) [5]: 22% and 27% | Population Normal (%) [5]: 98% and 100% | Population Pyknosed Nuclei (%) [5]: 18% and 15% | Population Tubulin-Different-Phenotype (%) [5]: 37% and 40% | Population Apoptotic (%) [6]: 95% and 98% | Population Fragmented Nuclei (%) [6]: 21% and 14% | Population Healthy Nuclei (%) [6]: 18% and 6% | Population Hoechst High Intensity Objects (%) [6]: 2% and 1% | Population Membrane Permeable-Phenotype (%) [6]: 85% and 92% | Population Mitochondria Different-Phenotype (%) [6]: 71% and 100% | Population Mitotic Cells (%) [6]: 4% and 1% | Population Normal (%) [6]: 97% and 98% | Population Pyknosed Nuclei (%) [6]: 59% and 79% | Population Tubulin-Different-Phenotype (%) [6]: 100% and 92%

CN(C)CCN(Cc1ccc(-c2ccc(CNCCc3ccccc3)cc2)cc1)C(=O)CCC1CCCC1.Cl.Cl
Population Apoptotic (%) [1]: 77% and 66% | Population Fragmented Nuclei (%) [1]: 17% and 9% | Population Healthy Nuclei (%) [1]: 55% and 78% | Population Hoechst High Intensity Objects (%) [1]: 0% | Population Membrane Permeable-Phenotype (%) [1]: 0% and 6% | Population Mitochondria Different-Phenotype (%) [1]: 36% and 27% | Population Mitotic Cells (%) [1]: 22% and 33% | Population Normal (%) [1]: 100% | Population Pyknosed Nuclei (%) [1]: 26% and 11% | Population Tubulin-Different-Phenotype (%) [1]: 42% and 43% | Population Apoptotic (%) [2]: 100% and 99% | Population Fragmented Nuclei (%) [2]: 7% and 5% | Population Healthy Nuclei (%) [2]: 11% and 13% | Population Hoechst High Intensity Objects (%) [2]: 0% and 2% | Population Membrane Permeable-Phenotype (%) [2]: 100% | Population Mitochondria Different-Phenotype (%) [2]: 100% and 88% | Population Mitotic Cells (%) [2]: 0% | Population Normal (%) [2]: 100% and 97% | Population Pyknosed Nuclei (%) [2]: 80% and 81% | Population Tubulin-Different-Phenotype (%) [2]: 100% and 88% | Population Apoptotic (%) [3]: 78% and 64% | Population Fragmented Nuclei (%) [3]: 10% and 23% | Population Healthy Nuclei (%) [3]: 73% and 44% | Population Hoechst High Intensity Objects (%) [3]: 0% | Population Membrane Permeable-Phenotype (%) [3]: 7% and 5% | Population Mitochondria Different-Phenotype (%) [3]: 39% and 57% | Population Mitotic Cells (%) [3]: 21% and 35% | Population Normal (%) [3]: 100% | Population Pyknosed Nuclei (%) [3]: 16% and 32% | Population Tubulin-Different-Phenotype (%) [3]: 44% and 36% | Population Apoptotic (%) [4]: 100% and 96% | Population Healthy Nuclei (%) [4]: 3% and 6% | Population Hoechst High Intensity Objects (%) [4]: 0% and 3% | Population Membrane Permeable-Phenotype (%) [4]: 100% | Population Mitochondria Different-Phenotype (%) [4]: 100% and 88% | Population Mitotic Cells (%) [4]: 0% and 3% | Population Normal (%) [4]: 100% and 96% | Population Pyknosed Nuclei (%) [4]: 76% and 87% | Population Tubulin-Different-Phenotype (%) [4]: 100% and 88% | Population Apoptotic (%) [5]: 80% and 83% | Population Fragmented Nuclei (%) [5]: 26% and 10% | Population Healthy Nuclei (%) [5]: 34% and 70% | Population Hoechst High Intensity Objects (%) [5]: 0% | Population Mitotic Cells (%) [5]: 20% and 16% | Population Normal (%) [5]: 100% | Population Pyknosed Nuclei (%) [5]: 40% and 18% | Population Tubulin-Different-Phenotype (%) [5]: 58% and 62% | Population Apoptotic (%) [6]: 93% and 97% | Population Fragmented Nuclei (%) [6]: 8% and 14% | Population Hoechst High Intensity Objects (%) [6]: 0% and 1% | Population Membrane Permeable-Phenotype (%) [6]: 100% | Population Mitochondria Different-Phenotype (%) [6]: 100% | Population Mitotic Cells (%) [6]: 6% and 2% | Population Normal (%) [6]: 100% and 98% | Population Pyknosed Nuclei (%) [6]: 66% and 80% | Population Tubulin-Different-Phenotype (%) [6]: 100%

COc1cc(C(=O)NC2CCN(C)CC2)ccc1Nc1ncc(C(F)(F)F)c(NCc2ccc(C)cc2N(C)S(C)(=O)=O)n1.O=CO.O=CO
Population Apoptotic (%) [1]: 50% and 69% | Population Fragmented Nuclei (%) [1]: 6% and 5% | Population Healthy Nuclei (%) [1]: 81% and 80% | Population Hoechst High Intensity Objects (%) [1]: 0% | Population Membrane Permeable-Phenotype (%) [1]: 7% and 20% | Population Mitotic Cells (%) [1]: 50% and 30% | Population Normal (%) [1]: 100% | Population Pyknosed Nuclei (%) [1]: 12% and 14% | Population Tubulin-Different-Phenotype (%) [1]: 38% and 40% | Population Apoptotic (%) [2]: 66% and 81% | Population Healthy Nuclei (%) [2]: 25% | Population Hoechst High Intensity Objects (%) [2]: 1% and 3% | Population Membrane Permeable-Phenotype (%) [2]: 38% and 48% | Population Mitochondria Different-Phenotype (%) [2]: 84% and 69% | Population Mitotic Cells (%) [2]: 33% and 18% | Population Normal (%) [2]: 98% and 96% | Population Pyknosed Nuclei (%) [2]: 47% and 66% | Population Tubulin-Different-Phenotype (%) [2]: 100% and 96% | Population Apoptotic (%) [3]: 42% and 74% | Population Fragmented Nuclei (%) [3]: 4% and 5% | Population Healthy Nuclei (%) [3]: 74% and 79% | Population Hoechst High Intensity Objects (%) [3]: 0% | Population Membrane Permeable-Phenotype (%) [3]: 4% and 8% | Population Mitochondria Different-Phenotype (%) [3]: 30% and 36% | Population Mitotic Cells (%) [3]: 57% and 25% | Population Normal (%) [3]: 100% | Population Pyknosed Nuclei (%) [3]: 21% and 15% | Population Tubulin-Different-Phenotype (%) [3]: 26% and 35% | Population Apoptotic (%) [4]: 96% and 93% | Population Healthy Nuclei (%) [4]: 6% and 7% | Population Hoechst High Intensity Objects (%) [4]: 3% and 5% | Population Membrane Permeable-Phenotype (%) [4]: 75% and 80% | Population Mitochondria Different-Phenotype (%) [4]: 100% and 86% | Population Mitotic Cells (%) [4]: 4% and 6% | Population Normal (%) [4]: 96% and 94% | Population Pyknosed Nuclei (%) [4]: 43% and 78% | Population Tubulin-Different-Phenotype (%) [4]: 100% and 93% | Population Apoptotic (%) [5]: 64% and 83% | Population Fragmented Nuclei (%) [5]: 12% and 4% | Population Healthy Nuclei (%) [5]: 50% and 68% | Population Hoechst High Intensity Objects (%) [5]: 1% and 0% | Population Membrane Permeable-Phenotype (%) [5]: 6% and 7% | Population Mitochondria Different-Phenotype (%) [5]: 20% and 28% | Population Mitotic Cells (%) [5]: 35% and 16% | Population Normal (%) [5]: 98% and 99% | Population Pyknosed Nuclei (%) [5]: 37% and 26% | Population Tubulin-Different-Phenotype (%) [5]: 24% and 46% | Population Apoptotic (%) [6]: 92% | Population Healthy Nuclei (%) [6]: 5% and 9% | Population Hoechst High Intensity Objects (%) [6]: 0% and 3% | Population Membrane Permeable-Phenotype (%) [6]: 100% and 73% | Population Mitochondria Different-Phenotype (%) [6]: 66% and 73% | Population Mitotic Cells (%) [6]: 7% | Population Normal (%) [6]: 100% and 96% | Population Pyknosed Nuclei (%) [6]: 49% and 76% | Population Tubulin-Different-Phenotype (%) [6]: 100%
